Test results reported in article PMC2761948 (Journal of medicinal chemistry, 2009).

How the values were obtained:
[1] = tested on: 4T1 cells; test: Migration assay; format: cell-based, mouse
Summary of the method: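 Trypsinised 4T1 cells (5 × 10^4) in 0.2% FBS RPMI with test compound were placed in Transwell inserts (12-μm pore polycarbonate) for 30 min at 37 °C. Inserts then moved to wells with 10% FBS RPMI for 24 h. Migrated and non-migrated cells were crystal violet-stained and methanol-solubilised separately; A570 read. Background-corrected % migration normalised to vehicle; mean ± SD, n = 3.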

[2] = tested on: focal adhesion kinase (FAK); test: FAK immunostaining and Western blotting; format: cell-based, mouse; conditions: 1 h; for FAK degradation (Western blotting): 4T1 cells
Summary of the method: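 4T1 cells treated for 1 h with test compound or DMSO. For focal adhesion sites, cells were fixed and immunostained with anti-FAK antibody (2.5 μM test compound, 5 μM comparator). For FAK stability, each agent was given at 5 μM and cell lysates were immunoblotted with anti-FAK monoclonal antibody.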

[3] = tested on: 4T1 cells; test: F-actin immunostaining; format: cell-based, mouse; conditions: 4-h exposure
Summary of the method: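 Cells grown overnight on coverslips, then exposed to test compound for 4 h in 2% FBS RPMI 1640. They were fixed in 3.7% formaldehyde, permeabilised 1 h (PBS, 0.1% Triton X-100, 0.1% BSA) and stained 30 min with Alexa Fluor 488 phallotoxin, with DAPI counterstain. Confocal imaging (488/543 nm excitation); fluorescence intensity expressed as % of untreated control.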

[4] = tested on: MCF-7 breast cancer cells; test: Adhesion assay, MCF-7 cells to Matrigel-coated surface; format: cell-based, human; conditions: at 100 μM
Summary of the method: (§1)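 Wells coated with 12% (v/v) Matrigel for 1 h at 37 °C, washed with 0.1% BSA-RPMI, then blocked with 0.5% BSA-RPMI for 60 min. Cells were pretreated with test compound for 60 min at 37 °C, seeded at 2 × 10^4 per well, and left to adhere for 30 min. Adherent cells were fixed in formalin, stained with crystal violet and solubilised in 2% SDS; A570 read. Mean ± SD, n = 3.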

[5] = tested on: SKBR3 breast cancer cells; test: Adhesion assay, SKBR3 cells to Matrigel-coated surface; format: cell-based, human; conditions: at 100 μM
Summary of the method: as §1

[6] = tested on: 4T1 metastatic breast cancer cells; test: Adhesion assay, 4T1 cells to Matrigel-coated surface; format: cell-based, mouse; conditions: read-out: IC50, inhibition of 4T1 cell adhesion

## Cc1c(C)c2c(c(C)c1OC(=O)CCC(=O)O)CC[C@](C)(/C=C/CC(C)CCCC(C)C)O2 (stereo partly shown) [Compound 4, Succinic acid mono-[2-(4,8-dimethyl-non-1-enyl)-2,5,7,8-tetramethyl-chroman-6-yl] ester]
[1]; at 5 μM
  inhibition of serum-induced 4T1 cell migration: effective in inhibiting cell migration

## Cc1c(C)c2c(c(C)c1OCC(=O)O)CC[C@](C)(/C=C/CC(C)CCCC(C)C)O2 (stereo partly shown) [Compound 5, [2-(4,8-Dimethyl-non-1-enyl)-2,5,7,8-tetramethyl-chroman-6-yloxy]-acetic acid]
[2]; 2.5 μM
  effect on focal adhesion sites (anti-FAK immunostaining): loss of focal adhesion sites
[2]; 5 μM
  FAK degradation (Western blotting): induced FAK degradation
[1]; at 5 μM
  inhibition of serum-induced 4T1 cell migration: effective in inhibiting cell migration
[3]; 5 μM
  effect on actin stress fiber and lamellipodia formation: rapid dissolution of stress fiber and impairment of lamellipodia formation

## Cc1c(C)c2c(c(C)c1OCC(=O)O)CC[C@](C)(CCCC(C)CCCC(C)C)O2 (stereo partly shown) [Compound 6, [2-(4,8-Dimethyl-nonyl)-2,5,7,8-tetramethyl-chroman-6-yloxy]-acetic acid]
[1]; at 5 μM
  inhibition of serum-induced 4T1 cell migration: effective in inhibiting cell migration
[3]; 10 μM
  effect on actin stress fiber and lamellipodia formation: rapid dissolution of stress fiber and impairment of lamellipodia formation

## α-tocopheryl succinate [Compound 1, reference compound]
[4]
  suppression of MCF-7 cell adhesion: ineffective
[2]; 5 μM
  FAK degradation (Western blotting): less evident or not appreciable
[2]; 5 μM, negative control
  effect on focal adhesion sites (anti-FAK immunostaining): typical punctate pattern
[1]; at 50 μM
  inhibition of serum-induced 4T1 cell migration: little effect
[5]
  suppression of SKBR3 cell adhesion: ineffective
[6]
  IC50: 10 µM
[3]; 50 μM
  effect on actin stress fiber: remained largely intact

## Cc1c(C)c2c(c(C)c1OC(=O)CCC(=O)O)CC[C@](C)(CCCC(C)CCCC(C)C)O2 (stereo partly shown) [Compound 2]
[2]; 5 μM
  FAK degradation (Western blotting): less evident or not appreciable
[1]; at 5 μM
  inhibition of serum-induced 4T1 cell migration: little effect
